In publication PMC2819108 (Bioorganic & medicinal chemistry, 2009):

Tests used:
[1] = test system: 54 human cancer cell lines; assay: NCI human cancer cell proliferation assay; format: cell-based; details: 48 h, read-out: GI50 in 16 of the 54 cell lines
How it was run: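 The NCI human tumour cell line panel was exposed to test compound at five concentrations in 10-fold serial dilution for 48 h. Growth inhibition was read as total cell protein by sulforhodamine B assay. GI50 was calculated from log dose-response curves.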

A-10 cells = assay: Loss of microtubules in A-10 cells; format: cell-based; details: 20 μM compound; Fig. 2
MCF-7 cells = assay: Cell cycle assay; format: cell-based, human; details: up to 5 μM; 48 h treatment; Fig. 3
How it was run: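 MCF-7 cells at 2×10^5 cells/ml were seeded in DMEM with 5% fetal calf serum and left overnight at 37 °C to attach. Different concentrations of test compound were then added. After 48 h of treatment, cell-cycle distribution was measured by flow cytometry.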

[2] = test system: HUVEC (human umbilical vein endothelial cells); assay: Angiogenesis assay in vitro; format: cell-based; details: 1 μM; 16 h treatment; Fig. 4
How it was run: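 HUVEC (1×10^5 cells) seeded on Matrigel in EBM-2 medium and treated with the test compound over several dose ranges (figure panels: 1 and 10 µM, with untreated control). Tube formation was observed after 16 h of treatment.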

rat thoracic aorta rings = assay: Aortic ring assay; details: 5 μM; day 6; Fig. 5
How it was run: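 Thoracic aortas from normal 1–2-month-old rats were excised into ice-cold PBS, cleaned of fibroadipose tissue, and cut into 1–1.5 mm cross-sections. Sections were washed five times in PBS, embedded in Matrigel on coverslips, and held 15 min at 37 °C, 5% CO2. EBM2 containing test compound (1–100 µM) was then added. Sprouting was examined on day 6 against an untreated control.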

[3] = test system: MCF-7 human breast carcinoma cells; assay: MCF-7 cell proliferation assay; format: cell-based; details: relative to CA-4

| SMILES | GI50 [1] | effect on interphase microtubule network of A-10 cells (A-10 cells) | effect on MCF-7 cell cycle (G2/M phase arrest) (MCF-7 cells) | HUVEC tube formation [2] | functional angiogenesis in aortic ring assay (sprout formation) (rat thoracic aorta rings) | fold less active than CA-4 as inhibitor of MCF-7 cell growth [3] |
| --- | --- | --- | --- | --- | --- | --- |
| COc1ccc(/C=C/C(=O)c2cc(OC)c(OC)c(OC)c2)cc1B(O)O [compound 4, 2-Methoxy-5-[(1E)-3-oxo-3-(3,4,5-trimethoxyphenyl)prop-1-en-1-yl]boronic acid] | 10 to 200 nM | extensive thinning of the network of microtubules | did not cause significant G2/M phase arrest | significantly inhibited the tube formation | dramatically inhibited functional angiogenesis | – |
| COc1ccc(/C=C/C(=O)c2cc(OC)c(OC)c(OC)c2)cc1O [compound 6, (2E)-3-(3-Hydroxy-4-methoxyphenyl)-1-(3,4,5-trimethoxyphenyl) prop-2-en-1-one] | – | complete disappearance of the microtubule network | – | – | – | 3–4 fold |
